Converted amounts (≈) assume the structure as drawn. Blank lines part the entries; values can stand above or below the molecule they belong to.
How the values were obtained:
[1] = Metabolic stability in human liver microsomes assessed as extraction ratio at 1 uM after 5 to 60 mins in presence of NADPH by LC-MS/MS analysis; type: ADME, Microsome; settings: time 5-60 min, read-out: ERH
Outline: (§1)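 Human and rat liver microsomes, run in duplicate; stability reported as microsomal extraction ratio.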

[2] = Solubility of compound in phosphate buffer at pH 7 measured after 3 days; type: physicochemical; settings: time 3 day
Outline: (§2)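 Solubility in aqueous buffer at pH 2 and pH 7, and in simulated gastric and intestinal fluids.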

[3] = Solubility of compound in phosphate buffer at pH 2 measured after 3 days; type: physicochemical; settings: time 3 day; outline: as §2
[4] = Efflux ratio of apparent permeability across basolateral to apical side over apical to basolateral side in MDCK-MDR1 cells at 5 uM measured after 60 mins by LC-MS/MS analysis; type: ADME, cell-based, Canis lupus familiaris; settings: dog
Outline: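 MDCK-MDR1 cells, passages 6-30, seeded at 3.4×10^5 cells/cm² and cultured 3 days. Test compound at 5 µM final (1% DMSO) in HBSS, pH 7.4, applied to the donor side. A→B and B→A runs at 37 °C for 60 min, in duplicate, quantified by LC/MS/MS. Efflux ratio taken as B-A/A-B; monolayer integrity checked by lucifer yellow.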

[5] = biological target: Voltage-gated inwardly rectifying potassium channel KCNH2 (Homo sapiens, UniProt Q12809); test: Inhibition of human ERG expressed in CHO cells measured after 5 mins by Qpatch method; type: cell-based
Outline: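 CHO cells stably expressing hERG, whole-cell QPatch. Vehicle applied 5 min, then 0.3, 3.0, 10 and 30 µM in rising order, each concentration applied twice. Current measured after 5 min as the average of 3 voltage pulses; block taken relative to vehicle pretreatment, mean ± SEM.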

[6] = Displacement of 3-[3H] 1-(azetidin-1-yl)-2-[6-(4-fluoro-3-methyl-phenyl)pyrrolo[3,2-b]pyridin-1-yl]ethanone from GluN1a/GluN2B receptor in rat cortex membranes measured after 2 hrs by liquid scintillation counting method; type: cell membranes
Outline: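 Rat adult cortex was homogenized in 50 mM Tris pH 7.4, and membranes were washed by centrifugation. Membranes were incubated with the [3H] pyrrolopyridine tracer and test compound for 2 h at room temperature with shaking. Non-specific binding was defined with 10 µM CP-101,606. Bound tracer was separated by filtration on PEI-soaked GF/B filters and counted by liquid scintillation. Ki was obtained from a competition fit using tracer Kd; three independent runs in duplicate.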

[7] = Metabolic stability in rat liver microsomes assessed as extraction ratio at 1 uM after 5 to 60 mins in presence of NADPH by LC-MS/MS analysis; type: ADME, Microsome; settings: time 5-60 min, read-out: ERH; outline: as §1
[8] = Negative allosteric modulation of human GluN1a/GluN2B receptor expressed in CHO cells assessed as inhibition of glutamate and glycine-induced calcium flux preincubated for 5 mins followed by glutamate and glycine addition and measured after 5 mins by calcium 5 dye based FLIPR assay; type: cell-based
Outline: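 Tet-On CHO T-Rex cells expressing hGluN1a with GluN2A, 2B, 2C or 2D, plated at 20,000 cells/well and induced 24 h before the assay in the presence of ketamine. Cells loaded 1 h at room temperature with Calcium 5 dye, pH 7.4 HEPES buffer. Compound added 5 min, then glutamate (~EC80) plus 10 µM glycine for 5 min; FLIPR fluorescence normalized to control wells. Three independent runs in duplicate (two for some).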

[9] = Protein binding in human plasma at 1 uM after 6 hrs by equilibrium dialysis method; type: ADME, cell-free; settings: read-out: PPB (converted)

Chain of Voltage-gated inwardly rectifying potassium channel KCNH2 (Q12809 whole entry): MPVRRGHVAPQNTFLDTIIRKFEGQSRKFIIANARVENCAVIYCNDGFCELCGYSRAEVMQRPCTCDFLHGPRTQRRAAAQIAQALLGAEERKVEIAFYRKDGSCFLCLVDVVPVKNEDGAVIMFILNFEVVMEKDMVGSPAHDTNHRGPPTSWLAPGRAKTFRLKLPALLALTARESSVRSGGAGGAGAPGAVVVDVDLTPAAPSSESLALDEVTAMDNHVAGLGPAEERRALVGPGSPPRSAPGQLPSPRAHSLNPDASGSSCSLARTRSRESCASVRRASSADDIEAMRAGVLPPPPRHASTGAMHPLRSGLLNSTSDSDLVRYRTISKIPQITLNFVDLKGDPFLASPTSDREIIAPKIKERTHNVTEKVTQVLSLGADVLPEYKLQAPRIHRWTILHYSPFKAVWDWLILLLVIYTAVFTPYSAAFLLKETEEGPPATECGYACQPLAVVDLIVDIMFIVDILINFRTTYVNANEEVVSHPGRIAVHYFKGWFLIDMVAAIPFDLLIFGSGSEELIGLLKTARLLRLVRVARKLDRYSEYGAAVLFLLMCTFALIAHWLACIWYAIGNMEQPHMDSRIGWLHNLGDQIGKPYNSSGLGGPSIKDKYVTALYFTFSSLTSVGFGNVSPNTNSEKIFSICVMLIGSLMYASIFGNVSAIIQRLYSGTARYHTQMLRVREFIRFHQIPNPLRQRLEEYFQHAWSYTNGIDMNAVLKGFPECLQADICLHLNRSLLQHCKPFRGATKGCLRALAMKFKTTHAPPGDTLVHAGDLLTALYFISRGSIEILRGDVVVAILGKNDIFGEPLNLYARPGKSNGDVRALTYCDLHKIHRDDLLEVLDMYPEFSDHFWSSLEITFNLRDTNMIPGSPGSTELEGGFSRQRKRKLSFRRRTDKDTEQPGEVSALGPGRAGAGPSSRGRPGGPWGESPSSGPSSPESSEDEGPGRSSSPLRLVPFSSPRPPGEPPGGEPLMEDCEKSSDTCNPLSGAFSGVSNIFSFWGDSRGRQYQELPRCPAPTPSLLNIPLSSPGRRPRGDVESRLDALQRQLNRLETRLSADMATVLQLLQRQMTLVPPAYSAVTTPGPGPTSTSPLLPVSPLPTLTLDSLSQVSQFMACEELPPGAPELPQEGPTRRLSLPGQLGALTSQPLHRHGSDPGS

SMILES: Cc1csc(-c2cnc3c(c2)n(CC(=O)N(C)C)c(=O)n3C)c1
hepatic extraction ratio at 1 µM [1]: 0.59 | solubility at 72 h [2]: 25 µM (≈ 8.26 µg/mL) | solubility at 72 h [3]: 31 µM (≈ 10.2 µg/mL) | efflux ratio at 1 h, 5 µM [4]: 3.5 | IC50 [5]: > 10000 nM | Ki [6]: 270 nM | hepatic extraction ratio at 1 µM [7]: 0.82 | IC50 [8]: 216 nM

SMILES: Cn1c(=O)n(CC(=O)N2CC(F)C2)c2cc(-c3cccc(C(F)(F)F)c3)cnc21
hepatic extraction ratio at 1 µM [1]: < 0.3 | solubility at 72 h [2]: 16 µM (≈ 6.53 µg/mL) | solubility at 72 h [3]: 17 µM (≈ 6.94 µg/mL) | efflux ratio at 1 h, 5 µM [4]: 7 | IC50 [5]: > 10000 nM | Ki [6]: 25 nM | hepatic extraction ratio at 1 µM [7]: < 0.2 | IC50 [8]: 118 nM

SMILES: Cn1c(=O)n(CC(=O)N2CCC2)c2cc(-c3ccc(C4CC4)s3)cnc21
IC50 [5]: > 10000 nM | Ki [6]: 63 nM | IC50 [8]: 81 nM

Now from value to molecule, other results behind:

hepatic extraction ratio at 1 µM [1]: < 0.3 | solubility at 72 h [2]: 23 µM (≈ 8.98 µg/mL) | solubility at 72 h [3]: 19 µM (≈ 7.42 µg/mL) | efflux ratio at 1 h, 5 µM [4]: 9 | Ki [6]: 19 nM | hepatic extraction ratio at 1 µM [7]: < 0.2 | IC50 [8]: 97 nM | fraction unbound at 6 h, 1 µM [9]: 0.052
SMILES: Cn1c(=O)n(CC(=O)N2CCC2)c2cc(-c3cccc(C(F)(F)F)c3)cnc21
IC50 [5]: > 10000 nM

hepatic extraction ratio at 1 µM [1]: 0.38 | solubility at 72 h [2]: 6 µM (≈ 2.27 µg/mL) | solubility at 72 h [3]: 6 µM (≈ 2.27 µg/mL) | efflux ratio at 1 h, 5 µM [4]: 7 | Ki [6]: 19 nM | hepatic extraction ratio at 1 µM [7]: 0.31 | IC50 [8]: 47 nM
SMILES: CN(C)C(=O)Cn1c(=O)n(C)c2ncc(-c3cccc(C(F)(F)F)c3)cc21
IC50 [5]: > 10000 nM
